We go through 17 molecules from ChEMBL document CHEMBL5120742, “Multi-target weapons: diaryl-pyrazoline thiazolidinediones simultaneously targeting VEGFR-2 and HDAC cancer hallmarks” (RSC Med Chem, 2021).

In general, IC50 refers to the concentration needed to halve the response being measured. The inhibition is the relative decrease from the control value, in per cent.

For one data set, the target named is T1, Histone deacetylase 8 (Homo sapiens, UniProt Q9BY41).
T1 sequence (Q9BY41 whole entry): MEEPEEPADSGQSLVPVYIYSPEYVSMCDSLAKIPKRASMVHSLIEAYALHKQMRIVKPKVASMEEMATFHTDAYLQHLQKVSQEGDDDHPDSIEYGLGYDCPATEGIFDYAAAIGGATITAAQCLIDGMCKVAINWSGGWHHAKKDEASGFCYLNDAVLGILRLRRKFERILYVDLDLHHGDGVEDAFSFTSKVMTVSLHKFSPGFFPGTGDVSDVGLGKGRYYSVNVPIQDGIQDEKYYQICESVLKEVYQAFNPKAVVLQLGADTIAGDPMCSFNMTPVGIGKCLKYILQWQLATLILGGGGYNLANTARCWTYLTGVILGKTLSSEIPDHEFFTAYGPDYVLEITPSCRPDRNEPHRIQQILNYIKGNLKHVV
Kind of data set: Inhibition of recombinant human N-terminal His6-SUMO-tagged C-terminal SII-tagged HDAC8 expressed in Escherichia coli (BL21) DE3 pLysS cells using BocLys(trifluoroacetyl)-AMC as substrate incubated for 30 mins by fluorescence assay. The essentials: (§1)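 Catalytic-domain HDAC4 (His6-SUMO/SII-tagged) and full-length codon-optimized human HDAC8 were expressed in E. coli BL21 DE3 pLysS from pET14b. Both were assayed in a two-step fluorogenic format with Boc-Lys(trifluoroacetyl)-AMC, followed by trypsin development. Compounds were screened first at 50 µM for residual activity.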

The target of data set [1] is T2, Histone deacetylase 8 (Homo sapiens) (UniProt Q9BY41).
T2 sequence (whole entry): T1 sequence (Q9BY41 whole entry)
Kind of data set: Inhibition of recombinant human N-terminal His6-SUMO-tagged C-terminal SII-tagged HDAC8 expressed in Escherichia coli (BL21) DE3 pLysS cells assessed as residual activity at 50 uM using BocLys(trifluoroacetyl)-AMC as substrate incubated for 30 mins by fluorescence assay relative to control. The essentials:
as §1

A short description of data set [2]: Cytotoxicity against HUVEC cells assessed as reduction in cell viability after 96 hrs by MTT assay. The settings on record: human.
The target in data set [3] is T3, Histone deacetylase 4 (Homo sapiens, UniProt P56524). Kind of data set: Inhibition of recombinant human N-terminal His6-SUMO-tagged C-terminal SII-tagged HDAC4 expressed in Escherichia coli (BL21) DE3 pLysS cells assessed as residual activity at 50 uM using BocLys(trifluoroacetyl)-AMC as substrate incubated for 30 mins by fluorescence assay relative to control. The essentials: as §1
T3 sequence (P56524 whole entry): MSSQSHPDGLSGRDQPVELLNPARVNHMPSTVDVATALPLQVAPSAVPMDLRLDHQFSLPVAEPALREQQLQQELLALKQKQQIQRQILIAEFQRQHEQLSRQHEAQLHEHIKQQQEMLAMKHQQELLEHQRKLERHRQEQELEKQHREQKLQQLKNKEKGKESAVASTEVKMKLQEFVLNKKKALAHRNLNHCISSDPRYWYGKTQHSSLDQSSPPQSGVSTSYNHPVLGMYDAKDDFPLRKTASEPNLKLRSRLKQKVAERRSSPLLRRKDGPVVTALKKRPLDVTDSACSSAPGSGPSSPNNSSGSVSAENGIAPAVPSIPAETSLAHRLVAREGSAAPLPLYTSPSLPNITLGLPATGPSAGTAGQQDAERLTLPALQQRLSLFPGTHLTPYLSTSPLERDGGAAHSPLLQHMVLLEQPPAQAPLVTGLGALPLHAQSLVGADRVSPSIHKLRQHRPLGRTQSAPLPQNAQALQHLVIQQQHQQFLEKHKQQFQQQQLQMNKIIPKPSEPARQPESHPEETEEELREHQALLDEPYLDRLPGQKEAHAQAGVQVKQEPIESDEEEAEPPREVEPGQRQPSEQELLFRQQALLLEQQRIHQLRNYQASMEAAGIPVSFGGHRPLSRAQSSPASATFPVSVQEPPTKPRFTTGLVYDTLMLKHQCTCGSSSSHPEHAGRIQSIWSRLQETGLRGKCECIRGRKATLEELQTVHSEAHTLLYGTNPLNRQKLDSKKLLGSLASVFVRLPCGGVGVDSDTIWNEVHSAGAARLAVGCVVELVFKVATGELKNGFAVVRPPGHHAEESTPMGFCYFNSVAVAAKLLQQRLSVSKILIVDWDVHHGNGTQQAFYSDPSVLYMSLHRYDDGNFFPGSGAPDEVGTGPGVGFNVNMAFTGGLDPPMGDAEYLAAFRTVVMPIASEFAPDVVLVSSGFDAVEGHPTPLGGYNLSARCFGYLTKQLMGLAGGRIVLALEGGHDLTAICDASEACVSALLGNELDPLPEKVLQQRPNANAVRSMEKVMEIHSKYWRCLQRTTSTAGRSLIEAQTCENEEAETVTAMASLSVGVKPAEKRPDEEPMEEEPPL

Data set [4] concerns the target T3, Histone deacetylase 4. Kind of data set: Inhibition of recombinant human N-terminal His6-SUMO-tagged C-terminal SII-tagged HDAC4 expressed in Escherichia coli (BL21) DE3 pLysS cells using BocLys(trifluoroacetyl)-AMC as substrate incubated for 30 mins by fluorescence assay. A digest of the protocol:
as §1

The target of data set [5] is Vascular endothelial growth factor receptor 2 (Homo sapiens, UniProt P35968). Kind of data set: Inhibition of human VEGFR2 in HUVEC cells assessed as reduction in VEGFR2 phosphorylation at 10 uM incubated for 30 mins by anti-phospho VEGF Tyr 1175 antibody based assay relative to control. It counts as cell-based. The essentials: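 HUVECs were seeded at 4000–5000 per well in DMEM with 10% FCS for 12 h, then held 24 h in serum. Compound (10 µM) was added with serum for 30 min at 37 °C. Cells were fixed in 4% formaldehyde and probed with anti-phospho-VEGFR Tyr1175 (1:1000), then an HRP secondary (1:5000). TMB signal was stopped with 2N H2SO4 and read at 450 nm. Percent inhibition is normalized to control.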
Vascular endothelial growth factor receptor 2, sequence (P35968 whole entry): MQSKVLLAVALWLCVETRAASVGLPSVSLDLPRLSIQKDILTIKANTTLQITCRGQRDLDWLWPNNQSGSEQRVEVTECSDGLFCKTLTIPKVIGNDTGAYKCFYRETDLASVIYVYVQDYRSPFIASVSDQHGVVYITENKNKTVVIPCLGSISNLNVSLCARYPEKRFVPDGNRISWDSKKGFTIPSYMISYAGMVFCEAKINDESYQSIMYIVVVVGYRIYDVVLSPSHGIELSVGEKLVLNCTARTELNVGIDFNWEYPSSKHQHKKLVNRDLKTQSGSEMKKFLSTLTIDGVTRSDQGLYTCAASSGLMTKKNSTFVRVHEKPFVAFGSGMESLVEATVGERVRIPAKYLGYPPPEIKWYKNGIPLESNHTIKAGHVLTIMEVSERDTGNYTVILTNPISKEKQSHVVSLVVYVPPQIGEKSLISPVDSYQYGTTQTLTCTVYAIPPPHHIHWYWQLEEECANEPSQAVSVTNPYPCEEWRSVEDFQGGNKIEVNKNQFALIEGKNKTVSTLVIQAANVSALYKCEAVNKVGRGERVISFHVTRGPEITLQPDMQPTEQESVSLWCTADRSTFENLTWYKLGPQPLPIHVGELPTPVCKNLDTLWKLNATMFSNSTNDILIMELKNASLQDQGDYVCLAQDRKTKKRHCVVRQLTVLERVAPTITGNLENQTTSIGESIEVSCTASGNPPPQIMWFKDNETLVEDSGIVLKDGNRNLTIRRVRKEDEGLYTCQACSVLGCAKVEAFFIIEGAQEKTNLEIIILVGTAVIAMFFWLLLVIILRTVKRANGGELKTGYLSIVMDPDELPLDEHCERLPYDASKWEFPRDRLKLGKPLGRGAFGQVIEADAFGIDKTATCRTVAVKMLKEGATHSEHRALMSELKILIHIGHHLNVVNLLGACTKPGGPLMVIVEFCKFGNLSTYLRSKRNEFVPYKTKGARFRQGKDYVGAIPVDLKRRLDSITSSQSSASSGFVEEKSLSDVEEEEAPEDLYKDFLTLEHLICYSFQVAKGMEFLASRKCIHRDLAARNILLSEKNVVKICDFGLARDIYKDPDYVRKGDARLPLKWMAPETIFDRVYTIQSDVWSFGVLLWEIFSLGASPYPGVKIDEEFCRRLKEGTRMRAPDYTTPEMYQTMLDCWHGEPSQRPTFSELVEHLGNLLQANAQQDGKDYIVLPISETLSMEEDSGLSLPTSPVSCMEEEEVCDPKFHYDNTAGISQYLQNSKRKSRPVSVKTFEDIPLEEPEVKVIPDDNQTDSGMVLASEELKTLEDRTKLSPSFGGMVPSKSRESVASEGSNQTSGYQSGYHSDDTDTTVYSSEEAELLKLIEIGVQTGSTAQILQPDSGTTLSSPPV

For a further data set, the system named is K562. Kind of data set: Antiproliferative activity against human K562 cells assessed as reduction in cell viability after 48 hrs by MTT assay. It counts as functional, cell-based. The settings on record: K562, 48 h. A digest of the protocol: (§2)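 MCF-7, K562, A549 and HT-29 lines were seeded in 96-well plates and kept overnight at 37 °C, 5% CO2, 95% humidity. They were then exposed to six concentrations (100 to 2.5) for 48 h. After PBS washes, MTT was added for 4 h at 37 °C and formazan was dissolved in DMSO. Absorbance was read at 570 nm. Survival is mean OD of treated wells over the negative control, and IC50 was derived from that.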
On the technique in general: Tetrazolium assays rely on reduction of a dye to a coloured formazan, in cell work by metabolically active cells.

Another data set relates to HT-29. Kind of data set: Antiproliferative activity against human HT-29 cells assessed as reduction in cell viability after 48 hrs by MTT assay. It counts as functional, cell-based. The settings on record: HT-29, 48 h. A digest of the protocol: as §2

In the case of `O=C1NC(=O)/C(=C\c2ccc(OCC(=O)N3N=C(c4ccc(F)cc4)CC3c3ccc(F)cc3)cc2)S1` (centres undefined), the concentration for half-maximal inhibition (IC50) at Histone deacetylase 8 was over 50000 nM; on Histone deacetylase 4 [4], 1400 nM. The Activity in data set [1] came to 61%; at Histone deacetylase 4 [3] it was 3.3%. Also, the IC50 at 96 h in data set [2] is over 10000 nM.

In the case of `O=C1NC(=O)/C(=C\c2ccc(OCC(=O)N3N=C(c4ccccc4)CC3c3ccccc3)cc2)S1` (centres undefined), the IC50 at Histone deacetylase 8 came to 20000 nM; on Histone deacetylase 4 [4], 1600 nM. For the same molecule, the values for the Activity (in data set [1]; at Histone deacetylase 4 [3]) were 39% and 11%, respectively.

Consider `O=C1NC(=O)/C(=C\c2ccc(OCC(=O)N3N=C(c4ccccc4)CC3c3ccc(Br)cc3)cc2)S1` (centres undefined), for which the IC50 on Histone deacetylase 8 is 35000 nM; at Histone deacetylase 4 [4], 1200 nM. Also, the Activity is 21% in data set [1] and 7% on Histone deacetylase 4 [3].

Regarding `O=C1NC(=O)/C(=C\c2ccc(OCC(=O)N3N=C(c4ccccc4)CC3c3ccc(F)cc3F)cc2)S1` (centres undefined), the IC50 was determined as 34000 nM at Histone deacetylase 8 and 2200 nM at Histone deacetylase 4 [4]. For the same molecule, the Activity in data set [1] was found to be 33%; on Histone deacetylase 4 [3] it was 17%.

`O=C1NC(=O)/C(=C\c2ccc(OCC(=O)N3N=C(c4ccccc4)CC3c3ccccc3Cl)cc2)S1` (centres undefined): the inhibition in data set [5] is 49%. In addition, the values for the IC50 at Histone deacetylase 8 and at Histone deacetylase 4 [4] were 29000 nM and 1200 nM, respectively. In addition, the Activity was determined as 27% in data set [1] and 14% on Histone deacetylase 4 [3]. In data set [2], the IC50 at 96 h came out at 2000 nM.

With `O=C1NC(=O)/C(=C\c2ccc(OCC(=O)N3N=C(c4ccc(F)cc4)CC3c3ccccc3Cl)cc2)S1` (centres undefined), the IC50 at Histone deacetylase 8 is over 50000 nM; at Histone deacetylase 4 [4], 1100 nM. In addition, the Activity turned out to be 28% in data set [1] and 3.3% on Histone deacetylase 4 [3].

For `O=C1NC(=O)/C(=C\c2ccc(OCC(=O)N3N=C(c4ccc(F)cc4)CC3c3ccc(C(F)(F)F)cc3)cc2)S1` (centres undefined), the inhibition in data set [5] turned out to be 48.7%. For the same molecule, the IC50 at Histone deacetylase 8 was over 50000 nM; at Histone deacetylase 4 [4], 1300 nM. For the same molecule, the Activity in data set [1] was 81%; on Histone deacetylase 4 [3], 9.2%. In addition, in data set [2], the IC50 at 96 h is 6000 nM.

Turning to `Cc1ccc(C2CC(c3ccc(F)cc3)=NN2C(=O)COc2ccc(/C=C3/SC(=O)NC3=O)cc2)cc1` (centres undefined), the IC50 at Histone deacetylase 8 is over 50000 nM; at Histone deacetylase 4 [4] it was 1800 nM. For the same molecule, the Activity was determined as 81% in data set [1] and 10% on Histone deacetylase 4 [3].

`O=C1NC(=O)/C(=C\c2ccc(OCC(=O)N3N=C(c4ccc(F)cc4)CC3c3ccc(F)cc3F)cc2)S1` (centres undefined): the IC50 on Histone deacetylase 8 is over 50000 nM; at Histone deacetylase 4 [4], 1600 nM. Besides, the results for the Activity (in data set [1]; on Histone deacetylase 4 [3]) were 63% and 10%, respectively.

In the case of `O=C1NC(=O)/C(=C\c2ccc(OCC(=O)N3N=C(c4ccccc4)CC3c3ccc(F)cc3)cc2)S1` (centres undefined), the figures for the IC50 at Histone deacetylase 8 and at Histone deacetylase 4 [4] were 26000 nM and 1700 nM, respectively. Besides, the Activity in data set [1] was found to be 26%; on Histone deacetylase 4 [3], 2.5%.

Turning to `O=C1NC(=O)/C(=C\c2ccc(OCC(=O)N3N=C(c4ccccc4)CC3c3ccc(C(F)(F)F)cc3)cc2)S1` (centres undefined), the IC50 at Histone deacetylase 8 was 16000 nM; on Histone deacetylase 4 [4], 1000 nM. The values for the Activity (in data set [1]; at Histone deacetylase 4 [3]) were 8.2% and 12%, respectively. Also, the IC50 at 96 h in data set [2] was over 10000 nM.

For `Cc1ccc(C2CC(c3ccccc3)=NN2C(=O)COc2ccc(/C=C3/SC(=O)NC3=O)cc2)cc1` (centres undefined), the IC50 was found to be 31000 nM on Histone deacetylase 8 and 1200 nM on Histone deacetylase 4 [4]. Further, the values for the Activity (in data set [1]; on Histone deacetylase 4 [3]) were 36% and 4.6%, respectively.

`O=C1NC(=O)/C(=C\c2ccc(OCC(=O)N3N=C(c4ccc(F)cc4)CC3c3ccccc3)cc2)S1` (centres undefined): the IC50 was over 50000 nM at Histone deacetylase 8 and 4200 nM on Histone deacetylase 4 [4]. Further, the results for the Activity (in data set [1]; on Histone deacetylase 4 [3]) were 58% and 10%, respectively. For the same molecule, the concentration for half-maximal inhibition (IC50) at 96 h in data set [2] is over 10000 nM.

As to `Cc1ccc(C2CC(c3ccc(F)cc3F)=NN2C(=O)COc2ccc(/C=C3/SC(=O)NC3=O)cc2)cc1` (centres undefined), the IC50 on Histone deacetylase 8 was over 50000 nM; at Histone deacetylase 4 [4] it was 1500 nM. For the same molecule, the Activity in data set [1] is 69%; on Histone deacetylase 4 [3] it was 9.4%. The IC50 at 96 h in data set [2] was over 10000 nM.

On to `CC(=O)O[C@H]1C(=O)[C@@]2(C)[C@H]([C@H](OC(=O)c3ccccc3)[C@]3(O)C[C@H](OC(=O)[C@H](O)[C@@H](NC(=O)c4ccccc4)c4ccccc4)C(C)=C1C3(C)C)[C@]1(OC(C)=O)CO[C@@H]1C[C@@H]2O` [PACLITAXEL], for which the IC50 in the data set on K562 is 290 nM; in the data set with HT-29 it was 280 nM.

On to `O=C1NC(=O)/C(=C\c2ccc(OCC(=O)N3N=C(c4ccc(F)cc4F)CC3c3ccco3)cc2)S1` (centres undefined), for which the IC50 on Histone deacetylase 8 was over 50000 nM; at Histone deacetylase 4 [4] it was 15000 nM. In addition, the Activity came to 100% in data set [1] and 22% at Histone deacetylase 4 [3].

In the case of `O=C1NC(=O)/C(=C\c2ccc(OCC(=O)N3N=C(c4ccc(F)cc4F)CC3c3ccc(F)cc3)cc2)S1` (centres undefined), the IC50 on Histone deacetylase 8 is over 50000 nM; at Histone deacetylase 4 [4], 1500 nM. The figures for the Activity (in data set [1]; on Histone deacetylase 4 [3]) were 69% and 10%, respectively.
